Each structure is given as a SMILES string. The whole screen tested about 5,600 compounds, of which about 1,200 (21%) were called active. Another 3% or so got no clear call; they are omitted. A selection follows. Values without a mark were called inactive.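 Rule for the calls: active = mean inhibition above about 95%, with at least 55% of replicates also reaching it (limit read from the data); inconclusive = meets just one of the two conditions; inactive = meets neither condition.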

This test in a line: Trypanosoma cruzi growth blockers in host fibroblasts – NIH3T3 host cells, beta-gal parasites, cherry-pick, set 2, confirmation (AID 651740).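 Note: plate controls were neutral control median for no effect and positive control median for full effect.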 The note with it: T. cruzi beta-gal in NIH3T3, GalScreen luminescence, 90 h; at 2.09 µM; active compounds read high. A digest of the protocol: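 Timing: host attachment 3 h, co-culture ≥90 h, lysis 60 min / Test system: NIH/3T3 host cells with beta-gal T. cruzi Tulahuen C4 / Quantity: 5,000 fibroblasts/well / Dosing: single point, 100 nL compound in DMSO pinned per well / Buffer or medium: 2% FBS DMEM with PSG / Detection: GalScreen luminescence (substrate 1:25 in Buffer B) after cell lysis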
As to `COc1ccc(NC(=O)N2CC[C@@H]3[C@@H](CO)N(C)c4ccc(-c5cccc(F)c5)cc4[C@@H]32)cc1`, the inhibition (in general, the relative decrease from the control value, in per cent) is 106% (active).
The same measure for `O=C(C[C@H]1CC[C@@H]2[C@H](COC[C@H](O)CN2Cc2ccc(Oc3ccccc3)cc2)O1)N1CCN(c2ccccc2)CC1`: 21.7%; for `COc1ccc(NC(=O)Nc2ccc3c(c2)C(=O)N([C@H](C)CO)C[C@@H](C)[C@H](CN(C)Cc2ccc(Cl)c(Cl)c2)OCCCC[C@@H](C)O3)cc1`: 114% (active).
To `C[C@@H]1CN([C@@H](C)CO)C(=O)c2cc(NC(=O)Cc3ccccc3)ccc2O[C@@H]1CN(C)Cc1ccc(Oc2ccccc2)cc1` belongs 94.9%.
To `CN1c2ccc(-c3ccccc3)cc2[C@@H]2[C@@H](CCN2C(=O)c2ccncc2)[C@@H]1CO` belongs 64.5%; to `Cc1ccc(S(=O)(=O)N2C[C@@H](O)COC[C@@H]3O[C@H](CC(=O)NCc4ccc(Cl)c(Cl)c4)CC[C@H]32)cc1`, 50.2%.
Regarding `O=S(=O)(Cc1ccccc1)N1CCCCN2[C@@H](CO)[C@H](c3ccc(-c4cccnc4)cc3)[C@@H]2C1`, the inhibition is 62.1%.
With `COCC(=O)N1CC[C@@H]2[C@@H](CO)Nc3ccc(-c4cccc(C#N)c4)cc3[C@@H]21`, the inhibition is 30.7%.
To `O=C(Nc1cc(F)ccc1F)N1CCCCN2[C@H](CO)[C@@H](c3ccc(-c4cncnc4)cc3)[C@H]2C1` belongs 13.7%; to `C[C@@H]1CN([C@@H](C)CO)S(=O)(=O)c2ccc(C#Cc3ccc(F)cc3)cc2O[C@H]1CN(C)C(=O)c1ccccn1`, 14.4%; to `CN1C(=O)c2cc(NC(=O)c3cnccn3)ccc2OC[C@@H]2O[C@H](CC(=O)N[C@@H]3CCN(Cc4ccccc4)C3)CC[C@@H]21`, 93.2%.
With `O=S(=O)(c1ccccc1)N1CC[C@@H]2[C@H]1c1cc(C#Cc3cccc(F)c3)ccc1N[C@@H]2CO`, the inhibition was 92.6%.
To `O=C(CN1CCOCC1)N1CCCCN2[C@@H](CO)[C@H](c3ccc(-c4ccccc4)cc3)[C@@H]2C1` belongs 36.1%; to `C[C@H]1CCCCO[C@H](CN(C)S(=O)(=O)c2ccc(Cl)cc2)[C@@H](C)CN([C@@H](C)CO)C(=O)c2cc(NC(=O)Nc3ccc4c(c3)OCO4)ccc2O1`, 105% (active).
The same measure for `C[C@H](CO)N1C[C@H](C)[C@@H](CN(C)C(=O)Nc2cc(F)ccc2F)Oc2cc(C#CC3CC3)ccc2S1(=O)=O`: 51.9%; for `C[C@@H]1CN([C@H](C)CO)C(=O)c2cc(/C=C/c3ccccc3)cnc2O[C@@H]1CN(C)Cc1ccncc1`: 2.78%.
The same measure for `COc1cccc(S(=O)(=O)Nc2ccc3c(c2)[C@H]2C[C@H](CC(=O)NCc4ccc(Cl)cc4)O[C@H](CO)[C@H]2O3)c1`: 2.49%; for `N#C[C@@H]1[C@@H](c2ccc(/C=C/c3ccccc3)cc2)[C@@H](CO)N1C(=O)C1CC1`: 68.6%.
As for `CC(C)NC(=O)N1[C@H](C#N)[C@H](c2ccc(C#CC3CCCCC3)cc2)[C@H]1CO`, the inhibition is 117% (active).
As to `C[C@H]1CCCCO[C@H](CN(C)Cc2ccccc2)[C@@H](C)CN([C@@H](C)CO)C(=O)c2cc(NC(=O)NC3CCCCC3)ccc2O1`, the inhibition was 43.1%.
To `C[C@@H]1CN([C@@H](C)CO)C(=O)c2cc(C#Cc3ccccc3)cnc2O[C@H]1CN(C)C(=O)c1ccccn1` belongs 62.8%; to `CN1c2ccc(-c3ccccc3)cc2[C@H]2[C@H](CCN2C(=O)Cc2ccccn2)[C@H]1CO`, 72.9%; to `C[C@@H]1CN([C@H](C)CO)C(=O)c2cc(NS(=O)(=O)c3cccs3)ccc2O[C@@H](C)CCCCO[C@H]1CN(C)Cc1ccc(C(F)(F)F)cc1`, 112% (active).
The same measure for `C[C@H](CO)N1C[C@H](C)[C@@H](CN(C)S(=O)(=O)c2ccc(F)cc2)Oc2cc(C3=CCCC3)ccc2S1(=O)=O`: 78.5%; for `C[C@@H]1CCCCO[C@@H](CN(C)Cc2ccc(Cl)c(Cl)c2)[C@H](C)CN([C@H](C)CO)C(=O)c2cc(NC(=O)Nc3ccc(F)cc3)ccc2O1`: 112% (active); for `C[C@@H]1CCCCO[C@H](CN(C)C(=O)NC2CCCCC2)[C@H](C)CN([C@H](C)CO)C(=O)c2cc(NC(=O)Nc3ccc(F)cc3)ccc2O1`: 105% (active).
The same measure for `COc1ccccc1C#Cc1ccc([C@@H]2[C@H](CO)N3CCCCN(C(=O)C4CC4)C[C@@H]23)cc1`: 64.4%; for `O=C(NCc1ccccn1)[C@@H]1[C@@H](CO)[C@@H]2Cn3c(ccc(/C=C/c4ccccc4)c3=O)[C@H]1N2CC1CC1`: 22.2%.
`CC(C)(O)C#Cc1ccc([C@@H]2[C@H](CO)N3CCCCN(C(=O)c4cccc(F)c4)C[C@@H]23)cc1`: the inhibition is -0.041%.
To `COc1ccc(S(=O)(=O)N2CCCCN3[C@H](C2)[C@H](c2ccc(C#CCC(C)C)cc2)[C@@H]3CO)cc1` belongs 109% (active); to `C[C@H]1CCCCO[C@@H](CN(C)S(=O)(=O)c2cccs2)[C@@H](C)CN([C@@H](C)CO)C(=O)c2cc(NS(=O)(=O)c3ccc(Cl)cc3)ccc2O1`, 71%; to `C[C@H](CO)N1C[C@H](C)[C@H](CN(C)Cc2ccc(-c3ccccc3)cc2)Oc2ccc(NC(=O)Nc3ccc(F)cc3)cc2CC1=O`, 83.3%.
The same measure for `Cc1ccc(S(=O)(=O)N(C)C[C@@H]2Oc3ncc(-c4cc5ccccc5o4)cc3C(=O)N([C@H](C)CO)C[C@@H]2C)cc1`: 43%; for `C[C@H]1CCCCO[C@@H](CN(C)C(=O)NC2CCCCC2)[C@@H](C)CN([C@@H](C)CO)C(=O)c2cc(NS(=O)(=O)c3ccc(Cl)cc3)ccc2O1`: 68%.
To `C[C@H](CO)N1C[C@H](C)[C@H](CN(C)Cc2ccncc2)Oc2cc(-c3ccncc3)ccc2S1(=O)=O` belongs 90.6%; to `O=C(C1CCCC1)N1CCCCN2[C@@H](CO)[C@H](c3ccc(-c4cccc(F)c4)cc3)[C@@H]2C1`, 78.2%.

The values are drawn from PubChem BioAssay AID651740 (Broad Institute, 2012).
